Columns and labels:
[1] = Intrinsic clearance in beagle dog hepatocytes at 10 uM by LC-MS/MS analysis; type: ADME, cell-based, Canis lupus familiaris, Hepatocyte; details: read-out: CLH
Summary of the method: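 Cryopreserved hepatocytes (Sprague-Dawley rat, beagle dog, human) incubated with compound at 10 µM, 37 °C, for up to 4 h. About 0.5×10^6 cells/well for rat and dog, 0.24×10^6 for human.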

RPMI-8226 [2] = assay: Cell cycle arrest in human RPMI8226 cells assessed as accumulation at sub-G1 phase at 5 uM after 24 hrs by propidium iodide staining based flow cytometry (reference value: 12.25%); type: functional
Salmonella typhimurium = assay: Mutagenicity in Salmonella typhimurium TA98 assessed as increase in number of revertant colonies at 3 to 3000 ug/plate in absence of S9 fraction by Ames test; type: toxicity; details: salmonella enterica subsp. enterica serovar typhimurium
Summary of the method: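 Ames test, TA98 and TA100. Overnight broth cultures preincubated 20 min at 35-37 °C with compound (DMSO stock) plus Aroclor 1254-induced rat liver S9 mix or PBS, then plated in top agar with 0.05 mM histidine/biotin. Final 3-3000 µg/plate; revertants counted after 72 h at 37 °C. ≥3-fold over vehicle = mutagenic; ≤50% = cytotoxic.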

U-266 = assay: Cell cycle arrest in human U266 cells assessed as accumulation at S phase at 5 uM after 24 hrs by propidium iodide staining based flow cytometry (reference value: 14.05%); type: functional
RPMI-8226 [3] = assay: Cell cycle arrest in human RPMI8226 cells assessed as accumulation at G0/G1 phase at 5 uM after 24 hrs by propidium iodide staining based flow cytometry (reference value: 44.67%); type: functional
NCI-H929 = assay: Cell cycle arrest in human NCI-H929 cells assessed as accumulation at S phase at 5 uM after 24 hrs in presence of bortezomib by propidium iodide staining based flow cytometry (reference value: 13.5%); type: functional
[4] = Apparent permeability from apical to basolateral side in human Caco2 cells assessed as drug recovery at 10 uM after 2 hrs by LC-MS/MS analysis; type: ADME, cell-based; details: Caco-2, read-out: Drug recovery
Summary of the method: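 Caco-2 cells seeded at 8.4 × 10^4 cells/cm2 on polycarbonate inserts for 21 days. For A→B, donor was apical (HBSS/MES pH 6.5, 10 µM compound) and receiver basolateral (HBSS/HEPES pH 7.4). For B→A, donor was basolateral (HBSS/HEPES pH 7.4, 10 µM) and receiver apical (HBSS/MES pH 6.5). Incubated at 37 °C for 2 h. Receiver sampled at 30, 60, 90 and 120 min, donor at 0 and 120 min.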

RPMI-8226 [5] = assay: Cell cycle arrest in human RPMI8226 cells assessed as accumulation at S phase at 5 uM after 24 hrs in presence of bortezomib by propidium iodide staining based flow cytometry (reference value: 19.53%); type: functional
RPMI-8226 [6] = assay: Cell cycle arrest in human RPMI8226 cells assessed as accumulation at G2/M phase at 5 uM after 24 hrs by propidium iodide staining based flow cytometry (reference value: 23.94%); type: functional

CLint scaled at 10 µM [1]: 39.6 mL/min/kg
recovery at 2 h, 10 µM [4]: 72.2%
Compound: O=C(NO)c1ccc(CNc2cccc3cccnc23)cc1
Activity (RPMI-8226 [2]): 12.88%
Activity (Salmonella typhimurium): Non-Toxic
Activity (U-266): 6.12%
Activity (RPMI-8226 [3]): 41.95%
Activity (NCI-H929): 8.6%
Activity (RPMI-8226 [5]): 2.46%
Activity (RPMI-8226 [6]): 31.53%

From ChEMBL document CHEMBL4024792, “(N-Hydroxycarbonylbenylamino)quinolines as Selective Histone Deacetylase 6 Inhibitors Suppress Growth of Multiple Myeloma in Vitro and in Vivo” (J Med Chem, 2018)
